Assay results collected from several papers.
Each line is one published result; the experiments were not run side by side.
Target: Mitogen-activated protein kinase kinase kinase kinase 2 (MAP4K2, Homo sapiens, UniProt Q12851)
One construct used (Q12851 1-820): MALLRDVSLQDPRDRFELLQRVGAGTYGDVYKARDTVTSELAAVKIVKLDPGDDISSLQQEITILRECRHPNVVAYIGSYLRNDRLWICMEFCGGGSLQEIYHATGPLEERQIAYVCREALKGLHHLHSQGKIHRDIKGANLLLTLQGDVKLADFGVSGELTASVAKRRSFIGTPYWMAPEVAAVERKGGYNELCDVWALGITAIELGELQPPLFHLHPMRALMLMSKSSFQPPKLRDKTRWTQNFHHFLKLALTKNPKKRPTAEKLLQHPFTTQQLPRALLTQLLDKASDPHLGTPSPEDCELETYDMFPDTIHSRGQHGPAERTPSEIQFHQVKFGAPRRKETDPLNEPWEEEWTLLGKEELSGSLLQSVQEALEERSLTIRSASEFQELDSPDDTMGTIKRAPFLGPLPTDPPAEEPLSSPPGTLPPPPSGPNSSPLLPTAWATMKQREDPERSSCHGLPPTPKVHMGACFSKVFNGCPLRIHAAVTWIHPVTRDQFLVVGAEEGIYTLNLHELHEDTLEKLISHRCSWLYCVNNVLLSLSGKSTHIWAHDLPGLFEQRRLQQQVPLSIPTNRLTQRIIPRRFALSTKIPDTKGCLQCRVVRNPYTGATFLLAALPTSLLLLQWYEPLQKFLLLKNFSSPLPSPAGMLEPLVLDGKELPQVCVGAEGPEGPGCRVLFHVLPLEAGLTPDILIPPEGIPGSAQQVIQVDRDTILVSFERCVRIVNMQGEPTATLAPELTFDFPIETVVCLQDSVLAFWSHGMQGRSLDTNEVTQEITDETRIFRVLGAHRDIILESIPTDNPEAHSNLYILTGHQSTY

CCN1CCN(Cc2ccc(C(=O)Nc3ccc(C)c(Oc4ccc5c(c4)CC(=O)N5)c3)cc2C(F)(F)F)CC1
remaining binding (binding; competition with immobilised ligand; 1 µM): 100%

FC(F)(F)Oc1cccc(-c2cnc3ccc(-c4ccncc4)nn23)c1
remaining binding (cell-free assay; competition with immobilised ligand; 5 µM): 17%

CNC(=O)[C@@H]1CC[C@@H](n2c(-c3ccc4cnccc4c3)nc3ccc(C(=O)NCc4cccc(C(N)=O)c4)cc32)C1
remaining binding (binding; competition with immobilised ligand; 1 µM): 100%

O=C(Nc1cnc(Oc2ccc(F)cc2)nc1)N1CCc2ncccc2[C@@H]1c1ccc(F)cc1
remaining binding (cell-free assay; competition with immobilised ligand; 1 µM): 100%

O=C(NCCCN1CCOCC1)c1ccc(Nc2nccc(-c3cc4ccccc4s3)n2)cc1
remaining binding (binding; competition with immobilised ligand; 1 µM): 73%

CN(C)c1nccc(-c2cnn3ncccc23)n1
remaining binding (binding; 1 µM): 100%

O=C(c1ccc(Nc2nccc(-c3cc4ccccc4s3)n2)cc1)N1CCC(N2CCCC2)CC1
remaining binding (binding; competition with immobilised ligand; 1 µM): 52%

O=C(NCc1ncc(C(F)(F)F)cc1Cl)c1ccc2c(c1)C1(CCS(=O)(=O)CC1)[C@@H](C1CC1)N2S(=O)(=O)c1ccc(F)cc1
remaining binding (cell-free assay; competition with immobilised ligand; 1 µM): 91%

O=C(NCC1CCOCC1)c1n[nH]cc1NC(=O)c1c(F)cccc1F
remaining binding (binding; competition with immobilised ligand; 1 µM): 100%

COc1ncc2cc3ccccc3nc2c1C#N
remaining binding (cell-free assay; competition with immobilised ligand; 5 µM): 84%

O=C(c1ccc(Nc2ncc(Cl)c(-c3ccc(Cl)s3)n2)cc1)N1CCC(N2CCCC2)CC1
remaining binding (binding; competition with immobilised ligand; 1 µM): 15%

Cc1cnn2ncc(-c3ccnc(N(C)C)n3)c2c1
remaining binding (binding; 1 µM): 99%

CO[C@H]1CC[C@H](CNc2ccc(S(=O)(=O)NC(=O)c3ccc(N4CCN(CC5=C(c6ccc(Cl)cc6)CC(C)(C)CC5)CC4)cc3Oc3cnc4[nH]ccc4c3)cc2[N+](=O)[O-])CC1
remaining binding (cell-free assay; competition with immobilised ligand; 1 µM): 83%

CC1CCCN1c1nccc(-c2cnn3ncccc23)n1 (stereo not shown)
remaining binding (binding; 1 µM): 100%

C=CC(=O)N1CCC(C(=O)NCC(=O)N2CCN(c3nc(-c4cnc(N)nc4C(F)F)nc(N4CCOCC4)n3)CC2)CC1
remaining binding (binding; competition with immobilised ligand; 1 µM): 100%

C[C@H]1CCN(c2nccc(-c3cnn4ncccc34)n2)C1
remaining binding (binding; 1 µM): 71%

Cc1c[nH]c2nccc(Oc3c(F)cc(Nc4cc(Cl)nc(N)n4)cc3F)c12
remaining binding (cell-free assay; competition with immobilised ligand; 0.1 µM): 69%

COc1cnc(Nc2cccc(S(N)(=O)=O)c2)nc1N1CCN(c2ccccc2)CC1
remaining binding (binding; competition with immobilised ligand; 1 µM): 78%

CN(C)c1ncc(F)c(-c2cnn3ncccc23)n1
remaining binding (binding; 1 µM): 82%

O=C(N1CCS(=O)(=O)CC1)N1C[C@H](c2ccc(OC(F)(F)F)cc2)C[C@H](c2nc(C3CC3)no2)C1
remaining binding (cell-free assay; competition with immobilised ligand; 1 µM): 94%

COc1ccnn2ncc(-c3ccnc(N(C)C)n3)c12
remaining binding (binding; 1 µM): 73%

CC(=O)C1=C(C)N(c2cccc(C(F)(F)F)c2)C(=O)N[C@@H]1c1ccc(C#N)nc1
remaining binding (cell-free assay; competition with immobilised ligand; 1 µM): 100%
